Compound activity: PubChem, several laboratories
PfG6PD inh: PfG6PD (Plasmodium falciparum) enzyme inhibition; 350,000 compounds, 0.78% hits; inhibition, % at 20 µM; PfGluPho enzyme, NADPH resazurin-diaphorase fluorescence;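 active = inhibition reaching at least a set limit at 20 µM in the primary screen, cut at about 59% in these data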
APJ agonist: APJ receptor agonism; P35414; CHO-K1 APJ PathHunter beta-arrestin, luminescence; 0% DMSO wells, 100% apelin; activation, % at 20 µM; 330,000 compounds, 0.11% hits;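 active = activation more than six SD over the plate average, tested at 20 µM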
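Assay system: engineered CHO-K1 APJ arrestin reporter cells; Amount: 1000 CHO-K1 reporter cells seeded per well; Dosing: one dose, 20 µM compound, 1% DMSO; Times: compound stimulation 90 min at 25 °C, detection 60 min; Measured by: luminescent beta-gal fragment complementation, chemiluminescent substrate; Read-out: APJ–arrestin association signal; Controls: DMSO vs Apelin-13 10 nM.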
CXCR6 inh: CXCR6 (human) receptor inhibition; CHO-K1 PathHunter CXCR6 beta-arrestin, luminescence; inhibition, % at 20 µM; 360,000 compounds, 0.36% hits; AID 602244; in the data active = inhibition above about 34%, passing the limit was not always enough;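 note: antagonist mode with CXCL16 agonist at 10 nM final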
B2AR ag: agonists of human beta-2 adrenergic receptor inducing internalization. P07550. 340,000 compounds, 0.43% hits. response, % (no concentration beside the values). Am2.2-beta2AR cells, FAP receptor internalization, flow cytometry. AID 504454;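 active = response above a set limit, near 3 SD of response in nonfluorescent compounds, cut at about 42% in these data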
Target sequence (P07550 whole entry, looked up): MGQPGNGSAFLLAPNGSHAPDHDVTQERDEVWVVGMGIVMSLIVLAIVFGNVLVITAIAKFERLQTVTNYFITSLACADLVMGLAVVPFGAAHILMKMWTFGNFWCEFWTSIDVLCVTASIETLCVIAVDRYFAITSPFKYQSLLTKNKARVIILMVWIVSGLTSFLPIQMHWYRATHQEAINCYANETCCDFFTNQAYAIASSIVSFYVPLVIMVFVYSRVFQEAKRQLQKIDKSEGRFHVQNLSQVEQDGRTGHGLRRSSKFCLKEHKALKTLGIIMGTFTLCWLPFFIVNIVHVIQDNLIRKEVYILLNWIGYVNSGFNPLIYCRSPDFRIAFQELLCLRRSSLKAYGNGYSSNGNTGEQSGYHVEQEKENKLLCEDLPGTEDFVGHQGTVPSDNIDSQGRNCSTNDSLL
CCR6 antag: CCR6 (human) receptor antagonism | P51684 | CHO-K1 CCR6 PathHunter beta-arrestin, luminescence, CCL20-stimulated | inhibition, % at 20 µM | 340,000 compounds, 0.49% hits | AID 493098;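 active = compounds whose inhibition of the agonist-driven luminescence signal at 20 µM reaches about 50%, limit read from the data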;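 note: cells stimulated with CCL20 at 14 nM final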
APJ antagonist: blocks the human apelin receptor APJ; P35414; AID 2521; inhibition, % at 20 µM; 330,000 compounds, 0.32% hits; CHO-K1 APJ beta-arrestin complementation, luminescence;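 active = inhibition above about 40% at 20 µM, limit read from the data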;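 note: cells challenged with 10 nM apelin-13 agonist together with compound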
APJ ag confirm: confirmation of human APJ apelin receptor agonists | shares compounds with APJ agonist | CHO-K1 APJ PathHunter beta-arrestin, luminescence | AID 2764 | activation, % at 20 µM | 310 compounds, 10% hits;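 active = activation above 40%, taking the highest of four retests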
APJ antag conf: APJ receptor antagonism confirmation. APJ beta-arrestin recruitment, luminescence, antagonist mode. inhibition, % at 20 µM. 950 compounds, 66% hits. shares compounds with APJ antagonist; in the data active = inhibition above about 50%
B2AR ag CP1: activates human beta-2 adrenergic receptor. shares compounds with B2AR ag. 1,100 compounds, 25% hits. AID 540358. Am2.2-beta2AR cells, FAP surface receptor, flow cytometry; active compounds read low. percent response (surface receptor), % at 10 µM;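 active = surface receptor percent response at or below 58%, roughly 3 SD from nonfluorescent compounds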
B2AR FAP counter: counter-screen for beta-2AR agonists: fluorescence in Am2.2 cells; AID 588765; shares compounds with B2AR ag; calls only at 10 µM; FAP fluorogen flow cytometry, fluorescence counterscreen; active compounds read low; 1,100 tested, under 10 active;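 active = percent response below a set limit in fluorescence channel 1 and below 50% in channel 8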
Hits are given with their value; 0 = inactive; - = no result given; + = active, no number. Most compounds without a hit are left out; they make up all but 1.7% or so of the library.

SMILES	PfG6PD inh	APJ agonist	CXCR6 inh	B2AR ag	CCR6 antag	APJ antagonist	others
COc1ccc(CC2c3cc(OC)c(OC)cc3CCN2C)cc1OC (stereo not given)	0	0	0	0	0	0
Cn1cccc1/C=C1/C(=O)NC(=O)N(Cc2ccc(F)cc2)C1=O	0	0	0	0	0	0
Cc1ccc(N2C(=O)NC(=O)/C(=C/c3cnn(-c4ccc(C)cc4)c3)C2=O)cc1	0	0	43.2	0	0	0
COc1ccc(C[C@H]2NC[C@H](O)[C@H]2OC(C)=O)cc1	0	0	0	94.2	0	0	B2AR ag CP1=27.9;B2AR FAP counter=+
CCOC(=O)[C@]12Cc3cc(Cl)ccc3[C@H]1N(CC(=O)OC)C(=O)c1ccccc12	-	-	0	-	-	-
CN1C(=O)C(=Cc2ccc(N3CCOCC3)o2)C(=O)N(C)C1=O	0	0	0	0	0	0
COc1ccc(CN2Cc3cnnn3-c3ccccc3C2C#N)cc1 (stereo not given)	0	-	0	0	0	-
O=C1/C(=C/c2ccccc2)C[C@@]2(O)[C@H]3Cc4ccc(O)c5c4[C@@]2(CCN3CC2CC2)C1O5 (stereo not given in full)	0	0	58.1	69.4	79.5	55.6	APJ antag conf=92.6
FC(F)(F)c1ccc2c(c1)N(CCCN1CCN(CCCl)CC1)c1ccccc1S2	0	0	0	68.3	0	0
Cc1ccccc1-n1c(/C=C/c2ccccn2)nc2ccccc2c1=O	0	0	0	0	0	0
Nc1c(C(=O)OCc2ccccc2)c2nc3ccccc3nc2n1Cc1cccs1	0	0	0	0	0	63.0	APJ antag conf=0
COC(=O)C1=C(c2ccc(OCc3ccccc3)cc2)C[C@@H]2CC[C@H]1N2C(=O)NCc1ccccc1C(F)(F)F	0	-	0	-	-	-
N#Cc1c(/N=C/c2ccc(O)cc2O)sc2c1C1CCN2CC1	0	0	0	0	0	42.3	APJ antag conf=0
CN(C)C(=O)Oc1ccc2c(c1)O/C(=C\c1ccc(Cl)cc1)C2=O	0	0	0	0	0	0
CCOC(=O)[C@]12Cc3ccccc3[C@H]1N(CCC(=O)OC)C(=O)c1cc(OC)ccc12	-	-	0	-	-	-
Cn1cccc1/C=C1/C(=O)NC(=S)N(Cc2ccc(F)cc2)C1=O	0	0	0	60.2	0	0
COC(=O)[C@]12OC[C@]34C([C@@H](O)[C@@H]1O)[C@]1(C)CC(=O)C(O)=C(C)[C@@H]1C[C@H]3OC(=O)[C@H](O)[C@@H]24 (stereo not given in full)	0	0	0	42.5	0	0	B2AR ag CP1=0;B2AR FAP counter=0
CC1=CC(O)C(O)C2(C)C1CC1OC(=O)C(O)C3C(C)C(O)C4(O)OCC13C42 (stereo not given)	0	-	0	0	0	-
CC(NCc1ccc(Cl)cc1Cl)C(O)c1ccccc1 (stereo not given)	0	0	0	0	0	0	B2AR ag CP1=0;B2AR FAP counter=0
O=c1oc2ccccc2c(O)c1[C@H]1c2ccc(O)cc2Oc2c1c(=O)oc1ccccc21	0	0	0	0	0	0
O=C(CN1CCCCC1)c1cccc(Br)c1	0	0	0	0	67.9	0
COc1cc2c3c(c1OC)Oc1ccc(cc1)C[C@H]1c4c(cc(OC)c(OC)c4Oc4ccc(cc4)C[C@@H]3N(C)CC2)CCN1C	0	0	0	44.8	0	0
CCOc1cc2[nH]c(=S)n(CCCC(=O)N3CCC4(CC3)OCCO4)c(=O)c2cc1OCC	0	34.8	0	0	0	0	APJ ag confirm=0
COc1ccc2c(C)c(CCC(=O)N3C[C@H]4C[C@@H](C3)c3cccc(=O)n3C4)c(=O)oc2c1	0	0	0	0	0	0
c1cncc(CNCCN2CCNCC2)c1	0	-	0	0	0	-
SMILES	PfG6PD inh	APJ agonist	CXCR6 inh	B2AR ag	CCR6 antag	APJ antagonist	others
Nc1ccccc1C(=O)OCC(=O)N1CCc2ccccc21	0	0	0	0	0	0
COc1cc2c(cc1OC)CC[N+](C)=C2	0	0	0	56.9	0	0
CCN(CC)C(=O)c1ccc(NC(=O)Nc2ccccc2F)cc1	0	0	0	0	0	0
COc1ccc(-n2c(=S)[nH]c3ccc(C)cc3c2=O)cc1	0	-	0	-	-	-
Cc1ccc(OC(F)F)c(N2C(=O)C3C4CCC(O4)C3C2=O)c1 (stereo not given)	0	0	0	0	0	0
N#CC1c2ccccc2-n2nncc2CN1Cc1cc(Cl)cc(Cl)c1 (stereo not given)	0	-	0	94.1	0	-
O=C1NC(=S)NC(=O)C1=Cc1cccc2cc3ccccc3cc12	0	-	0	93.5	-	-
CN1C2CCC1/C(=C/c1ccccn1)C(=O)/C2=C\c1ccccn1	0	-	37.8	0	0	-
O=C(Cn1ncc2c3ccccc3n(Cc3ccccc3F)c2c1=O)N1CCC2(CC1)OCCO2	0	0	0	50.5	0	0
CC(NCc1ccc(Cl)cc1)C(O)c1ccccc1 (stereo not given)	0	0	0	0	0	0	B2AR ag CP1=0;B2AR FAP counter=0
CN(C)C(=O)Oc1ccc2c(c1)O/C(=C\c1cccc(Cl)c1)C2=O	0	0	0	53.3	0	0
CSc1ncc(/C=C2/C(=O)NC(=O)N(c3ccc(C)cc3)C2=O)cn1	0	0	0	0	0	0
CCc1ccccc1NC(=O)N1C[C@H]2C[C@@H](C1)c1cccc(=O)n1C2	0	0	0	0	0	0
O=C(Cc1ccccc1)NC(Cc1ccc(Cl)cc1)C(=O)O (stereo not given)	0	0	0	0	0	0
O=C(CN1CCCCC1)c1ccc2c(c1)OCO2	0	0	0	0	0	0
N#CSCC(=O)N1c2ccccc2CCc2ccccc21	0	0	0	51.8	0	0
CN1C(=O)C(=Cc2ccc(N3CCCCCC3)o2)C(=O)N(C)C1=S	0	0	0	0	0	47.3	APJ antag conf=79.4
CCC1CCCCN1CC(=O)c1ccc(OC(F)F)cc1 (stereo not given)	0	0	0	0	0	44.4	APJ antag conf=51.7
COc1ccc(C(C)=O)cc1CC(C(=O)c1ccc(F)cc1)N(C)C (stereo not given)	0	0	0	0	0	0
COc1ccc(CNCCc2c(C)[nH]c3ccc(OC(F)(F)F)cc23)c(OC)c1	0	0	0	43.0	0	0	B2AR ag CP1=0;B2AR FAP counter=0
Cc1ccc(N2C(=O)CC(=O)NC2=O)cc1Cl	0	0	0	0	0	0
